The values that follow come from ChEMBL document CHEMBL1123152, “Synthesis, structure, and antitumor and antiviral activities of a series of 5-halouridine cyclic 3',5'-monophosphates” (1986).

Converted amounts (≈) assume the structure as drawn.

What all share (format): functional
Assay [1] deals with L1210. Description: Cytostatic activity against proliferation of L1210/BdU cells (deoxythymidine kinase deficient L1210 cells). The conditions noted are these: Mus musculus, read-out: ID50 (the source's name). Summed up:
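Murine L1210 subline deficient in deoxythymidine kinase (L1210/BdU), selected for growth in 260 μg/mL 5-bromo-dU. Proliferation assay; value is the ID50, the dose that inhibits tumor cell proliferation by 50%.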

The test system of assay [2] is Human alphaherpesvirus 1. Description: Antiviral activity against Herpes Simplex Virus-1 (KOS). Summed up:
(§1)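 Primary rabbit kidney cell cultures infected with virus. Value is the minimum concentration that reduces virus-induced cytopathogenicity by 50%. Cytotoxicity was scored as a microscopically detectable alteration of normal cell morphology.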

In assay [3] the test system is Human alphaherpesvirus 1. Description: Antiviral activity against Herpes Simplex Virus-1 (McIntyre). In short, it runs like this: as §1
Assay [4] concerns Human alphaherpesvirus 2. Description: Antiviral activity against Herpes Simplex Virus-2(Lyons). Summed up: as §1
The subject of assay [5] is L1210. Description: Cytostatic activity against proliferation of L1210/0 cells (murine leukemia L1210 cells). Particulars: Mus musculus, read-out: ID50 (the source's name). Summed up:
(§2)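 Tumor cell proliferation assay. L1210/0 is the parental murine leukemia line and Raji/0 the parental human lymphoblast line, with a deoxythymidine kinase deficient Raji subline. Value is the ID50, the dose that inhibits cell proliferation by 50%.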

In assay [6] the test system is Raji. Description: Cytostatic activity against proliferation of Raji/TK cells (deoxythymidine kinase deficient Raji cells). Particulars: Homo sapiens, read-out: ID50 (the source's name). In short, it runs like this:
as §2

The subject of assay [7] is Vaccinia virus. The experiment in a line: Antiviral activity against vaccinia virus. Particulars: Orthopoxvirus vaccinia. Summed up:
as §1

Assay [8] has as its system Human alphaherpesvirus 1. Description: Antiviral activity against Herpes Simplex Virus-1 (F). In short, it runs like this:
as §1

The test system of assay [9] is Human alphaherpesvirus 2. Description: Antiviral activity against Herpes Simplex Virus-2(196). Summed up: as §1
In assay [10] the test system is Vesicular stomatitis virus. The experiment in a line: Antiviral activity against vesicular stomatitis virus. In short, it runs like this:
as §1

In assay [11] the test system is Human alphaherpesvirus 2. Description: Antiviral activity against Herpes Simplex Virus-2(G). In short, it runs like this: as §1
Assay [12] has as its system Raji. The experiment in a line: Cytostatic activity against proliferation of Raji/0 cells (human lymphoblast Raji cells). Particulars: read-out: ID50 (the source's name). In short, it runs like this:
as §2

On to `O=c1[nH]c(=O)n([C@@H]2O[C@@H]3COP(=O)(O)O[C@H]3[C@H]2O)cc1Cl`, for which the IC50 is more than 1000 µg/mL in [1], more than 1000 µg/mL in [5], 369 µg/mL (≈ 1080 µM) in [6] and 278 µg/mL (≈ 816 µM) in assay [12]. Besides, the MIC in [2], in [3], in [4], in assay [7], in assay [8] and in assay [9] was more than 400 µg/mL throughout. The MIC in [10] and in assay [11] was more than 400 µg/mL each time.

`O=c1[nH]cc(I)c(=O)[nH]1`: the IC50 is more than 1000 µg/mL in assay [1], more than 1000 µg/mL in assay [5], 612 µg/mL (≈ 2570 µM) in assay [6] and more than 1000 µg/mL in assay [12].

On to `O=c1[nH]c(=O)n([C@H]2C[C@H](O)[C@@H](CO)O2)cc1/C=C/Br` [BRIVUDINE], for which the MIC in assay [2] was found to be 0.02 µg/mL (≈ 0.06 µM); in assay [3], 0.02 µg/mL (≈ 0.06 µM); in assay [4], 1 µg/mL (≈ 3 µM); in [7], 2 µg/mL (≈ 6 µM); in assay [8], 0.02 µg/mL (≈ 0.06 µM); in assay [9], 100 µg/mL (≈ 300 µM). In addition, the MIC in [10] was more than 400 µg/mL; in assay [11], 1 µg/mL (≈ 3 µM).

Take `O=c1[nH]c(=O)n([C@@H]2O[C@@H]3COP(=O)(O)O[C@H]3[C@H]2O)cc1I`: the IC50 in assay [1] was 344 µg/mL (≈ 796 µM); in assay [5] it was 315 µg/mL (≈ 729 µM); in assay [6], 722 µg/mL (≈ 1670 µM); in assay [12], 359 µg/mL (≈ 831 µM).

In the case of `O=c1[nH]cc(F)c(=O)[nH]1` [FLUOROURACIL], the IC50 in [1] amounted to 0.286 µg/mL (≈ 2.2 µM); in assay [5] it was 0.208 µg/mL (≈ 1.6 µM); in assay [6] it was 3.37 µg/mL (≈ 25.9 µM); in [12], 1.35 µg/mL (≈ 10.4 µM).

On to `O=c1[nH]cc(Br)c(=O)[nH]1` [5-BROMOURACIL], for which the IC50 in assay [1], in assay [5], in assay [6] and in assay [12] was more than 1000 µg/mL throughout.

Regarding `O=c1[nH]c(=O)n([C@@H]2O[C@@H]3COP(=O)(O)O[C@H]3[C@H]2O)cc1Br`, the IC50 was determined as 294 µg/mL (≈ 764 µM) in [1], 315 µg/mL (≈ 818 µM) in [5], 241 µg/mL (≈ 626 µM) in [6] and 210 µg/mL (≈ 545 µM) in assay [12]. Also, the MIC in assay [2] was more than 200 µg/mL; in [3], 200 µg/mL (≈ 519 µM); in assay [4] it was 150 µg/mL (≈ 390 µM); in assay [7], more than 200 µg/mL; in assay [8], more than 200 µg/mL; in assay [9], more than 200 µg/mL. Further, the MIC in assay [10] and in assay [11] was more than 200 µg/mL each time.

Regarding `O=c1[nH]c(=O)n([C@@H]2O[C@H](CO)[C@@H](O)[C@@H]2O)cc1Br`, the IC50 in [1] was 335 µg/mL (≈ 1040 µM); in assay [5] it was 210 µg/mL (≈ 650 µM); in assay [6] it was 950 µg/mL (≈ 2940 µM); in [12], 32 µg/mL (≈ 99 µM).

On to `O=c1[nH]c(=O)n(C2O[C@H](COP(=O)(O)O)[C@@H](O)[C@@H]2O)cc1F` (stereo partly drawn), for which the IC50 in assay [1] amounted to 0.03 µg/mL (≈ 0.0877 µM); in assay [5] it was 0.024 µg/mL (≈ 0.0701 µM); in assay [6], 0.141 µg/mL (≈ 0.412 µM); in [12] it was 0.029 µg/mL (≈ 0.0848 µM).

`O=c1[nH]c(=O)n(C2O[C@H](CO)[C@@H](O)[C@@H]2O)cc1I` (stereo partly drawn): the IC50 in [1] was more than 1000 µg/mL; in assay [5], more than 1000 µg/mL; in assay [6], 738 µg/mL (≈ 1990 µM); in assay [12] it was 639 µg/mL (≈ 1730 µM).

With `O=c1[nH]c(=O)n([C@@H]2O[C@H](COP(=O)(O)O)[C@@H](O)[C@H]2O)cc1Br`, the IC50 was 376 µg/mL (≈ 933 µM) in [1], 385 µg/mL (≈ 955 µM) in [5], more than 1000 µg/mL in assay [6] and 48 µg/mL (≈ 119 µM) in assay [12].

As for `O=c1[nH]c(=O)n([C@@H]2O[C@H](CO)[C@@H](O)[C@H]2O)cc1F` [5-FLUOROURIDINE], the IC50 in [1] stood at 0.019 µg/mL (≈ 0.0725 µM); in assay [5], 0.013 µg/mL (≈ 0.0496 µM); in assay [6], 0.085 µg/mL (≈ 0.324 µM); in [12], 0.023 µg/mL (≈ 0.0877 µM).

Take `Oc1ncc(Cl)c(O)n1`: the IC50 in [1] is 660 µg/mL (≈ 4500 µM); in assay [5] it was 455 µg/mL (≈ 3110 µM); in assay [6], more than 1000 µg/mL; in assay [12], more than 1000 µg/mL.

For the molecule `O=c1[nH]c(=O)n([C@@H]2O[C@@H]3COP(=O)(O)O[C@H]3[C@H]2O)cc1F`, the IC50 came to 0.332 µg/mL (≈ 1.02 µM) in assay [1], 0.34 µg/mL (≈ 1.05 µM) in assay [5], 1.64 µg/mL (≈ 5.06 µM) in assay [6] and 0.416 µg/mL (≈ 1.28 µM) in assay [12]. For the same molecule, the MIC was more than 100 µg/mL in assay [2]; more than 100 µg/mL in [3]; more than 100 µg/mL in assay [4]; 20 µg/mL (≈ 61.7 µM) in assay [7]; more than 100 µg/mL in assay [8]; more than 100 µg/mL in assay [9]. The MIC was 150 µg/mL (≈ 463 µM) in [10] and more than 100 µg/mL in [11].

Regarding `O=c1[nH]c(=O)n([C@@H]2O[C@H](COP(=O)(O)O)[C@@H](O)[C@H]2O)cc1I`, the IC50 in assay [1] is more than 1000 µg/mL; in assay [5], 703 µg/mL (≈ 1560 µM); in assay [6], more than 1000 µg/mL; in assay [12], more than 1000 µg/mL.
